Measured values from different studies.
Protocols differ between the studies behind these lines.
Target: Myotonin-protein kinase (DMPK, Homo sapiens, UniProt Q09013)
One construct used (Q09013 1-629): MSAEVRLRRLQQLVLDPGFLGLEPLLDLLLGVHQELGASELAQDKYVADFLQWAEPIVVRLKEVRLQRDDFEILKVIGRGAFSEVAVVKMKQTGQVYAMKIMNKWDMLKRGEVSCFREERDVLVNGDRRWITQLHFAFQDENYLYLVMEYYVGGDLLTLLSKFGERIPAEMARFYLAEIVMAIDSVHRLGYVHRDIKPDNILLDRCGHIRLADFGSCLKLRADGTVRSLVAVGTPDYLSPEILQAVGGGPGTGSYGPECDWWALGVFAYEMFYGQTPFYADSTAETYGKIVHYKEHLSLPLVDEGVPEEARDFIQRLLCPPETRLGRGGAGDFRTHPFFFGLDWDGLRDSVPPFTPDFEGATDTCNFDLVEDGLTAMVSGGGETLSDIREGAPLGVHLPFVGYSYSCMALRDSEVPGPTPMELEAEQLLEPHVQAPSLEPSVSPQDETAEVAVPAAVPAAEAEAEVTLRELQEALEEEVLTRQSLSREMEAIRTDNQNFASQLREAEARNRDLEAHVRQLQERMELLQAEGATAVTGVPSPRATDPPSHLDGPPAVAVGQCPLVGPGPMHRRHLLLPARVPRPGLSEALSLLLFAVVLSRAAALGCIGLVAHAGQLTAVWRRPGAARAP

SMILES | assay | setting | measurement | result
C#Cc1cccc(Nc2ncnc3cc(OCCOC)c(OCCOC)cc23)c1 | cell-free assay | 0.5 µM | remaining signal | 96.9%
CCC1(CC)NC(=O)c2c(c3ccc(Cl)c(Cl)c3n2C)C1C#N (stereo not shown) | thermal stability, DSF | 10 µM | ΔTm | 0.2 °C
CC(=O)N1CCC(c2ccc(C(=O)NC(=N)N)cc2C(F)(F)F)CC1 | cell-free assay, competition with immobilised ligand | 1 µM | remaining binding | 100%
CCN(CC)CCNC(=O)c1c(C)[nH]c(/C=C2\C(=O)Nc3ccc(F)cc32)c1C | enzyme activity, inhibitor | 0.3 µM | inhibition | -8%
CO[C@H]1CC[C@H](CNc2ccc(S(=O)(=O)NC(=O)c3ccc(N4CCN(CC5=C(c6ccc(Cl)cc6)CC(C)(C)CC5)CC4)cc3Oc3cnc4[nH]ccc4c3)cc2[N+](=O)[O-])CC1 | cell-free assay, competition with immobilised ligand | 1 µM | remaining binding | 91%
N#CCCc1ccc2c(c1)-c1[nH]c3ccc([N+](=O)[O-])cc3c1CC(=O)N2 | cell-free assay | 0.5 µM | remaining signal | 89.8%
Cc1cc(NC(=O)c2cccc3cc(-c4cccc5[nH]nc(N)c45)ccc23)ccc1F | enzyme activity, inhibitor | 0.1 µM | activity vs control | 99%
c1ccc(N2CCN(Cc3nc4ccccc4[nH]3)CC2)nc1 | binding, competition with immobilised ligand | 1 µM | remaining binding | 100%
Cn1c2c(c3ccccc31)C(C#N)C(C)(C)NC2=O (stereo not shown) | thermal stability, DSF | 10 µM | ΔTm | -0.3 °C
CC(C)(C)c1nc(-c2cccc(NS(=O)(=O)c3c(F)cccc3F)c2F)c(-c2ccnc(N)n2)s1 | enzyme activity, inhibitor, radiometric | 1 µM | remaining activity | 103%
CS(=O)(=O)NCC[C@H](NC(=O)c1cncc2c1cnn2-c1ccc(F)cc1)c1ccnc(S(C)(=O)=O)c1 | cell-free assay, competition with immobilised ligand | 1 µM | remaining binding | 100%
Cc1cnc(NC2CCOCC2)nc1-n1cnc(C(=O)NC(CN)c2cc(F)cc(Cl)c2)c1 (stereo not shown) | enzyme activity, inhibitor, radiometric | 1 µM | remaining activity | 95%
Cn1c2c(c3ccc(Cl)c(Cl)c31)C(C#N)C(C)(C)NC2=O (stereo not shown) | thermal stability, DSF | 10 µM | ΔTm | 0.4 °C
O=C1NC(=O)c2cc(Nc3ccc(F)cc3)c(Nc3ccc(F)cc3)cc21 | cell-free assay | 0.5 µM | remaining signal | 108%
CN(c1ccnc(CNc2nc(Nc3ccc4c(c3)CC(=O)N4)ncc2C(F)(F)F)n1)S(C)(=O)=O | cell-free assay, competition with immobilised ligand | 1 µM | remaining binding | 23%
CNC(=O)c1cc(Oc2ccc(NC(=O)Nc3ccc(Cl)c(C(F)(F)F)c3)cc2)ccn1 | enzyme activity, inhibitor | 0.3 µM | inhibition | -9%
O=C(Nc1cnn(-c2csc(C(=O)NC3COC3)c2)c1)Nc1ccccc1Cl | enzyme activity, inhibitor | 5 µM | remaining activity | 102%
COc1ccc2c(O[C@@H]3C[C@H]4C(=O)N[C@]5(C(=O)O)CC5/C=C\CCCCC[C@H](NC(=O)OC5CCCC5)C(=O)N4C3)cc(-c3csc(NC(=O)C(C)C)n3)nc2c1C (stereo partly shown) | cell-free assay, competition with immobilised ligand | 1 µM | remaining binding | 83%
CCN(CC)c1ccc(C2=NNC(=O)CC2C)cc1[N+](=O)[O-] (stereo not shown) | enzyme activity, inhibitor | 10 µM | remaining activity | 91%
Cc1ccc(C(=O)Nc2ccc(CN3CCN(C)CC3)c(C(F)(F)F)c2)cc1C#Cc1cnc2cccnn12 | enzyme activity, inhibitor | 23.5 nM | remaining activity | 100%
CCCOc1ccc(OC)c(F)c1C(=O)c1ccc(C(=O)N[C@@H]2CNC[C@H]2NC(=O)c2ccc3[nH]ncc3c2)cc1 | enzyme activity, inhibitor | 10 µM | remaining activity | 93%
CC1(C)NC(=O)c2[nH]c3c(Cl)c(Cl)ccc3c2C1C#N (stereo not shown) | thermal stability, DSF | 10 µM | ΔTm | 1 °C
CCOc1cc(-c2nncn2C)ccc1Nc1ncc2cc(C)nc(NCC(C)(C)C)c2n1 | cell-free assay, TR-FRET | 1 µM | inhibition | ≤ 15%
Cc1ccc(Nc2nccc(N(C)c3ccc4c(C)n(C)nc4c3)n2)cc1S(N)(=O)=O | enzyme activity, inhibitor | 10 µM | inhibition | -12%
CS(=O)(=O)c1cc(C2(NC(=O)c3cncc4c3cnn4-c3ccc(F)cc3)CC2)ccn1 | cell-free assay, competition with immobilised ligand | 1 µM | remaining binding | 99%
N#CC1c2c([nH]c3c(Cl)c(Cl)ccc23)C(=O)NC12CCCCC2 (racemic) | thermal stability, DSF | 10 µM | ΔTm | -0.6 °C
CN(C)c1ncnc(-c2ccc3nc(Nc4cc(CN5CCN(C(=O)CC(F)(F)F)CC5)ccn4)[nH]c3c2)c1Cl | cell-free assay, competition with immobilised ligand | 1 µM | remaining binding | 91%
Cn1c2c(Cl)c(Cl)ccc2c2cc(N)[nH]c(=O)c21 | thermal stability, DSF | 10 µM | ΔTm | 0.1 °C
